Screening data (PubChem)
Only some compounds are listed: those with a hit (about 4.3% of all), similar ones and a draw of the others.
GalR3 antag = GalR3 antagonists in HEK293 cells, primary screen, cell-based, fluorescence readout. HEK293 GalR3-CNG cAMP membrane potential fluorescence; galR3 body fused to GalR1 C-terminus. inhibition, % at 3 µM. hit rate 0.44% among 360,000;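 active = inhibition above the screen-wide average plus 3 SD, cut at about 13% in these data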;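 also: forskolin and galanin both at EC90 stimulate the cells; cAMP rise reported by CNG channel membrane potential dye signal; 0% = forskolin plus galanin with DMSO and 100% = forskolin alone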
Target sequence (O60755 1-299 limits assumed): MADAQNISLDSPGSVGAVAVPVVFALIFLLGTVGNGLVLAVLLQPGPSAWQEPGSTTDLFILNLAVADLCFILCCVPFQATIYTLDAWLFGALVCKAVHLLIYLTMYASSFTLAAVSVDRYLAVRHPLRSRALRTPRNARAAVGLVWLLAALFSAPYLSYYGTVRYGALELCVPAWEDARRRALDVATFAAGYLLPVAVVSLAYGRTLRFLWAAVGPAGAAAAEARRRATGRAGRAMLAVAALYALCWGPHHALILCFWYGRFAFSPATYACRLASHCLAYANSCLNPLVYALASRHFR
TAAR1 antag = human TAAR1 antagonists, primary screen, Fluo-8 calcium fluorescence, CHO RD-HGA16 cells | Trace amine-associated receptor 1 (Homo sapiens), Q96RJ0 | antagonist | inhibition, % at 3 µM | hit rate 1.5% among 360,000;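 active = inhibition above a per-plate cutoff, the mean inhibition of test compounds on that plate plus 3 SD, cut at about 49% in these data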;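 also: 0% = DMSO plus EC80 beta-PEA response and 100% = DMSO alone without agonist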
Target sequence (Q96RJ0 whole entry, looked up): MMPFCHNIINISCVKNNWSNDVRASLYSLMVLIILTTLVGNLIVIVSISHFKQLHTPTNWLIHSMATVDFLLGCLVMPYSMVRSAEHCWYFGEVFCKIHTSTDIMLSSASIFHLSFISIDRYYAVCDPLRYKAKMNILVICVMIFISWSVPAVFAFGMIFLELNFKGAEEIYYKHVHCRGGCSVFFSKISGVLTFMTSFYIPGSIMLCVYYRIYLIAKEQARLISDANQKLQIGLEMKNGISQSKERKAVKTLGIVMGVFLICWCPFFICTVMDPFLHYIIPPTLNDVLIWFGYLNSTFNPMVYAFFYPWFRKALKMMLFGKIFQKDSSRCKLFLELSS
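Material: CHO RD-HGA16 cells bearing hTAAR1; compound dosing: one-point dosing, 3 µM nominal final; schedule: dye loading 75 min at 37 °C, then 30 min room temperature; measured by: calcium fluorescence with Fluo-8; control set: vehicle and agonist controls; replication: n of 1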
OX1R antag-1 = antagonists of human orexin 1 receptor (OX1R). OX1R-expressing cells, FRET antagonist read-out. Orexin/Hypocretin receptor type 1 (Homo sapiens), O43613. inhibition, % at 6.6 µM. AID 485270, 2010. hit rate 1.8% among 330,000; in the data active = inhibition mostly above about 38%, no sharp cut-off; inactive = mostly below about 40%;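 also: 0% = agonist challenge alone and 100% = reference antagonist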
TAAR1 ag = human TAAR1 agonists, primary screen, Fluo-8 calcium fluorescence, CHO RD-HGA16 cells; activation, % at 3 µM; AID 624467, 2012; Trace amine-associated receptor 1 (Homo sapiens), Q96RJ0; vehicle wells 0%, saturating PEA agonist 100%; hit rate 0.99% among 360,000;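 active = activation above the mean activation of all test compounds in the run plus 3 SD, cut at about 38% in these data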
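System: CHO RD-HGA16 cells carrying human TAAR1 plus Gα16; Incubation: 17-24 h seeding, 75 min 37 °C dye, 30 min RT; Measured by: Fluo-8 fluorescence, 5 s baseline then 140 s kinetic read; Control set: DMSO and PEA EC100; Replication: single well for each compound.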
OX1R antag-2 = OX1R (HCRTR1) antagonists, primary screen, fluorescence, CHO/OX1R cells, Fluo-8 calcium, orexin A | Orexin/Hypocretin receptor type 1 (Homo sapiens), O43613 | hit rate 0.43% among 330,000 | Fluo-8 calcium fluorescence | inhibition, % at 5 µM;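 active = inhibition above its plate's threshold, mean inhibition of all tested compounds on the plate plus 3 SD, cut at about 37% in these data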;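 also: 0% = orexin A challenge wells and 100% = SB-334867-A antagonist wells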
CHO parental Ca = ATP-evoked calcium signal inhibitors, parental CHO, primary screen, counter-screen for OX1R antagonist project, cell-based, fluorescence, Fluo-8 calcium dye. parental CHO-K1, ATP-induced calcium, Fluo-8 fluorescence. inhibition, % at 5.6 µM. hit rate 0.63% among 330,000. AID 463079, 2010;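 active = inhibition above that plate's mean sample inhibition plus 3 SD, cut at about 26% in these data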;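 also: 0% = ATP-challenged DMSO wells and 100% = DMSO wells without ATP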
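Material: parental CHO cells / Compound: single nominal dose of 5.6 µM per compound / Signal: Fluo-8 fluorescence / Replicates: singlicate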
* = called active by the depositor; . = no result given.

SMILES | GalR3 antag | TAAR1 antag | OX1R antag-1 | TAAR1 ag | OX1R antag-2 | CHO parental Ca
COc1ccc2c(c1)C(CC(=O)NN)CCC2 (stereo not drawn) | 6.1 | -17.8 | . | 1.1 | . | .
O=P(OC1CCCCC1)(OC1CCCCC1)C(O)c1c(Cl)cccc1Cl (stereo not drawn) | 8.1 | -2.6 | 44.8* | 17.3 | -10.3 | -8.5
CCCCCCCCCCCCCCCC[n+]1ccc(/C=N/O)cc1 | 1.1 | 78.0* | 37.8 | 22.0 | 57.8* | 79.7*
O=C1c2ccccc2C(=O)c2c1ncn2-c1ccccc1 | -1.0 | 11.7 | 63.9* | 5.2 | -1.4 | 4.5
C[C@H]1CN(c2ccc(N3CCN(C(=O)OC(C)(C)C)C[C@@H]3C)cc2C#N)CCN1Cc1ccccc1 | -0.9 | 9.4 | . | -0.8 | . | .
CCC1(c2ccc(F)cc2)NC(=O)N(CC(=O)Nc2cccc(S(=O)(=O)N3CCOCC3)c2)C1=O (stereo not drawn) | -1.1 | 6.8 | . | 3.8 | . | .
COc1ccc(Cn2nnnc2C(c2ccccc2)N2CCN(C3CCCC3)CC2)cc1 (stereo not drawn) | -5.7 | -3.9 | . | 2.5 | . | .
Cc1ccc(C)c(N2CCN(C(=O)CCc3nc(-c4cccc(Br)c4)no3)CC2)c1 | -5.7 | -6.5 | 9.4 | -0.6 | -17.5 | -21.3
O=C(CCC(=O)OCc1ccc(C(=O)Oc2ccccc2)cc1)Nc1cccc2ccccc12 | -2.4 | 49.0* | 14.4 | 7.9 | -12.4 | -14.8
CSc1nnc(-c2ccc(S(=O)(=O)N3CCOCC3)cc2)n1C | -7.1 | 0.1 | 26.1 | 2.1 | 6.2 | -2.5
COc1cc(N2CCCC2)c(OC)cc1/C=C1/NC(=S)NC1=O | -10.4 | 50.8* | 25.4 | 45.1* | 63.5* | 32.0*
COc1ccc2c(c1)oc1c(SCc3nc4ccccc4[nH]3)nc(C)nc12 | 8.8 | 43.7 | 48.0* | 10.7 | 15.6 | -24.5
Cc1cc(C(=O)N/N=C/c2cc(Cl)cc([N+](=O)[O-])c2O)n[nH]1 | 4.1 | -16.9 | 66.4* | 1.2 | -17.3 | -2.0
CCCCCc1c(-c2ccc(OC)cc2)ncn1CCc1ccccc1OC | -8.7 | 60.7* | . | 14.4 | . | .
O=[N+]([O-])c1c(NCCCO)cc(N2CCCCCC2)c2nonc12 | -0.4 | -29.1 | 37.4* | -0.1 | -37.8 | -14.8
CC1Nc2nc(N(C)C)[nH]c(=O)c2NC1C (stereo not drawn) | 4.8 | 10.3 | 25.8 | -0.1 | -6.1 | 4.0
Cc1nnc(N/N=C/c2cccc(OCc3ccc(Cl)c(Cl)c3)c2)n1N | -8.0 | -16.4 | 43.8* | 7.6 | -6.5 | -8.7
Cc1ccccc1OCC(=O)N/N=C/c1ccc(N2CCOCC2)o1 | 0.5 | -9.1 | . | 1.8 | . | .
COc1cc([N+](=O)[O-])cc(/C=C2/SC(=S)N(Cc3ccccc3)C2=O)c1O | -9.4 | 46.5 | 10.5 | 24.9 | 67.6* | 49.3*
CCn1c(=NC(=O)CCS(=O)(=O)c2ccccc2)sc2cccc(OC)c21 | -3.9 | 24.0 | 24.7 | 3.5 | 11.6 | 55.7*
CC1CCC(NC(=O)COC(=O)CSc2ccc(C(N)=O)cc2[N+](=O)[O-])CC1 (stereo not drawn) | -0.7 | -8.1 | 50.6 | -0.9 | -12.6 | 0.7
OCCNc1nc(Nc2ccccc2)nc(Nc2ccccc2)n1 | -3.3 | -12.6 | 26.2 | 13.1 | -19.7 | -22.7
COc1ccc(NC(=O)c2cc(-c3cc(F)ccc3OC(C)C)n[nH]2)c(C)c1 | -3.7 | 85.6* | . | 45.3* | . | .
CC(C)=CCc1c(O)ccc2c1OC(c1ccc(O)c(O)c1)CC2=O (stereo not drawn) | -5.4 | 57.2* | 8.8 | 13.9 | 15.4 | 6.4
CCOc1cc(/C=C2\N=C(SC(C)C(N)=O)N(c3ccc(OC(F)F)cc3)C2=O)ccc1O (stereo not drawn) | -4.5 | 2.6 | 17.2 | 11.1 | 8.5 | 0.8
SMILES | GalR3 antag | TAAR1 antag | OX1R antag-1 | TAAR1 ag | OX1R antag-2 | CHO parental Ca
CCC(OC(=O)C(CC(C)C)NC(=O)c1ccccc1)C(=O)Nc1nnc(C)s1 (stereo not drawn) | 5.7 | 39.6 | 0.4 | 2.9 | -25.2 | -28.8
CCN(CC(=O)Nc1ccc(NC(C)=O)cc1)C(=O)c1ccc(=O)[nH]c1 | -0.3 | -15.4 | -0.9 | 1.9 | -2.0 | -10.1
COc1ccc(C(O)c2nc(-c3cc4ccccc4o3)cs2)cc1 (stereo not drawn) | -2.4 | 49.3* | . | 31.5 | . | .
CN(C)c1ccc(-c2ccc3oc(-c4ccsc4)cc(=O)c3c2)cn1 | -1.4 | 0.9 | 57.4* | 4.0 | -4.4 | -17.7
COc1ccc(C(=O)Nc2ccc3ccccc3n2)c(OC)c1OC | -0.3 | 42.2 | 57.1* | 6.2 | -1.2 | -17.3
Cc1ccc(-c2cc(C(=O)N3N=C(C(F)F)CC3(O)C(F)F)c3ccccc3n2)cc1C (stereo not drawn) | -7.8 | -3.5 | 26.3 | 9.1 | 10.1 | 44.9*
Cc1nc(C)n(C(C)CNC(=O)c2ccco2)n1 (stereo not drawn) | -9.4 | -7.0 | . | 3.2 | . | .
COc1ccccc1NC(=O)C(C)OC(=O)CCNS(=O)(=O)c1cccc(C(F)(F)F)c1 (stereo not drawn) | 2.5 | 0.5 | -0.9 | 3.4 | -19.9 | -24.2
COc1cccc(NS(=O)(=O)c2cc(C)sc2C)c1 | -4.0 | 3.9 | 9.7 | 9.7 | 5.2 | -8.9
CCCCc1nnn2c1C1c3cc(-c4cccnc4)ccc3CCN1C(=O)C2 (stereo not drawn) | -2.8 | -26.7 | . | -0.9 | . | .
CCCCCCSc1ccc(-c2nc3ccc(C)cn3c2NCCCC)cc1OC | -6.6 | -16.4 | . | -0.9 | . | .
O=C(CSc1n[nH]c(-c2ccncc2)n1)NCCc1ccccc1 | -3.1 | -4.7 | 3.0 | 6.8 | -7.8 | -0.7
COc1ccc(-n2ccnc(SCC(=O)NC3CCCC3)c2=O)cc1 | -5.3 | 0.9 | 44.6* | -0.4 | -7.5 | -6.0
O=C(N/N=C/c1c(O)ccc2ccccc12)c1ccc[n+](CCO)c1 | -2.6 | 0.9 | 57.3* | 3.0 | -6.1 | -0.3
CCn1c(C)nc2cc(C(=O)NNC(=O)Nc3ccc(Cl)c(Cl)c3)ccc21 | -6.8 | 20.4 | 16.2 | 40.9* | -12.8 | 10.7
Cc1ccc(-c2cc(C(=O)N3CCN(c4ncccn4)CC3)c3cc(Br)ccc3n2)o1 | 5.1 | 59.0* | 4.2 | 24.2 | -14.9 | -11.7
CC(=O)c1c(C)[nH]c(C(=O)Nc2ccc(Cl)c(S(=O)(=O)N(C)C)c2)c1C | -9.1 | 23.6 | 7.0 | 13.1 | -25.9 | -12.0
O=C(CNC(=O)c1[nH]cnc1C(=O)N[C@@H](Cc1ccccc1)C(=O)OCc1ccccc1)OCc1ccccc1 | -2.6 | 63.9* | -7.5 | 11.9 | 20.4 | 15.9
